Measurements of several laboratories.
dxs: dxs (Pseudomonas aeruginosa, UniProt Q9KGU7)
ACE: Angiotensin-converting enzyme (ACE, Oryctolagus cuniculus, UniProt P12822)
ALOX5: Polyunsaturated fatty acid 5-lipoxygenase (ALOX5, Homo sapiens, UniProt P09917)

Cn1c(=O)n(CCCCN2CCC3(CC2)OCc2ccccc23)c2ccccc21
Ki (Sodium-dependent serotonin transporter (Slc6a4, Rattus norvegicus, UniProt P31652); ligand displacement; radioligand; cell membranes): 2.83 µM

COc1cc2c(cc1OC)CN(CCc1ccc(NC(=O)c3cccc4c(=O)c5cccc(OC)c5[nH]c34)cc1)CC2
Ki (Mu-type opioid receptor (OPRM1, Homo sapiens, UniProt P35372); cell-free assay): > 10 µM

COC(=O)C1=CO[C@@H](O[C@@H]2O[C@H](CO)[C@@H](O)[C@H](O)[C@H]2O)[C@@H]2C(CO)=CC[C@H]12
Kd (Cystathionine beta-synthase (CBS, Homo sapiens, UniProt P35520); binding; MST): 38.4 µM

CCCCOc1cc(C(=O)NCCN(CC)CC)c2ccccc2n1
IC50 (PKD2L1 (Homo sapiens, UniProt Q9P0L9, F549I); ion current; inhibitor; patch clamp): 76.2 µM

CCCCOP(=O)(O)C(C)=O
Ki (dxs; enzyme activity; inhibitor): 1.84 µM

N=C(N)NCCC[C@H](NC(=O)[C@H](Cc1ccccc1)NC(=O)[C@@H]1CCCN1C(=O)[C@H](CO)NC(=O)[C@@H]1CCCN1C(=O)[C@@H](N)Cc1ccccc1)C(=O)O
IC50 (ACE; enzyme activity; inhibitor): 81.3 µM

C=CCOc1ccc(C(=O)/C=C/c2ccc(OC)cc2)c(OS(C)(=O)=O)c1I
IC50 (ALOX5; enzyme activity; inhibitor): 38.3 µM

N[C@@H](Cc1c[nH]cn1)C(=O)N[C@@H](CC(=O)O)C(=O)N[C@@H](CS)C(=O)N[C@@H](Cc1ccccc1)C(=O)O
IC50 (ACE; enzyme activity; inhibitor): 4.5 µM

CCN1CCN(Cc2ccc(Nc3ncc(F)c(-c4cc(F)c5nc6n(c5c4)[C@H](C)CCC6)n3)nc2)CC1
IC50 (Multidrug and toxin extrusion protein 2 (SLC47A2, Homo sapiens, UniProt Q86VL8); enzyme activity; inhibitor): 0.0654 µM

C=CCOc1ccc(C(=O)/C=C/c2cccc(F)c2)c(OS(C)(=O)=O)c1I
IC50 (ALOX5; enzyme activity; inhibitor): 34.6 µM

CC(=O)P(=O)(O)OCCc1cn([C@H](Cc2ccccc2)C(=O)O)nn1
Ki (dxs; enzyme activity; inhibitor): 2.6 µM

COc1ccc(CCCCC(=O)C(F)(F)C(F)(F)F)cc1
IC50 (Cytosolic phospholipase A2 (PLA2G4A, Homo sapiens, UniProt P47712); enzyme activity; inhibitor): 26.2 µM

CC(C)C[C@H](N)C(=O)N[C@@H](Cc1c[nH]c2ccccc12)C(=O)N[C@@H](CC(=O)O)C(=O)N1CCC[C@H]1C(=O)N1CCC[C@H]1C(=O)N[C@@H](CCC(=O)O)C(=O)NCC(=O)N[C@@H](C)C(=O)N1CCC[C@H]1C(=O)O
IC50 (ACE; enzyme activity; inhibitor): 207 µM
